The values that follow come from PubChem BioAssay AID602126 (Broad Institute, 2011).

Calls of active or inactive are those of the source.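 Rule for the calls: active = compounds cutting cell ATP light whose fitted AC50 is at most double the top dose tried; inconclusive = flat moderate signal loss, or an unreliable curve fit; inactive = the rest.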 A value given as a limit tells only on which side of the number the result lay.

System in the first assay: not listed separately
The experiment in a line: ldlA[mSR-BI] cell viability loss – CellTiter-Glo luminescence, 24 h, dry powder, set 5, cytotoxicity control for SR-BI HDL uptake inhibitor project, dose response (AID 602126). The conditions noted are these: ldlA[mSR-BI] CHO cells viability, CellTiter-Glo ATP luminescence, 24 h; at 35 µM (top of the series). The method in brief: (§1)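 Technique: CellTiter-Glo ATP luminescence; System: ldlA[mSR-BI] cells, cell viability measurement; Amount: 4,000 ldlA[mSR-BI] cells per well; Incubation: 24 h compound exposure at 37 °C, then 10 min with detection reagent.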
On the technique in general: ATP-based viability assays read luminescence as a measure of living cells.
On to `CNC[C@@H]1Oc2ccc(NC(=O)Cc3cn(C)c4ccccc34)cc2C(=O)N([C@H](C)CO)C[C@H]1C`, for which the activity change, negative = cytotoxicity was 2.26% (inactive).
On the same count and under the same terms, to `CCC(=O)Nc1ccc(-c2csc(NC(=O)c3ccco3)n2)cc1` belongs -1.37% (inactive).
`C[C@H](CO)N1C[C@H](C)[C@H](CN(C)S(=O)(=O)c2ccc(Cl)cc2)Oc2ccc(NC(=O)Cc3cn(C)c4ccccc34)cc2C1=O`: the activity change, negative = cytotoxicity was -19.4% (inactive).
Still for that read-out and setting: to `C[C@H](CO)N1C[C@H](C)[C@@H](CN(C)S(=O)(=O)c2ccc(F)cc2)Oc2ccc(NC(=O)Cc3cn(C)c4ccccc34)cc2C1=O` belongs -14% (inactive).
The same measure, in the same setting: the same measure for `C[C@@H]1CN([C@H](C)CO)C(=O)c2cc(NC(=O)Cc3cn(C)c4ccccc34)ccc2O[C@H]1CN(C)S(C)(=O)=O`: -4.54% (inactive).
Same read-out and setting: the same measure for `O=C(Nc1ccc(-c2nc3cc(NC(=O)c4ccc(NC(=O)c5cccc6ccccc56)cc4)ccc3[nH]2)cc1)c1ccc(NC(=O)c2cccc3ccccc23)cc1`: -8.2% (inactive); for `CCC(=O)N1CCc2cc(-c3csc(NC(=O)c4cc5cccnc5o4)n3)ccc21`: -0.539% (inactive); for `O=C(Nc1nc(-c2ccc3c(c2)CCN3C(=O)C2CC2)cs1)c1ccco1`: -26.1% (inactive).
For the molecule `COc1ccc(-c2nnn(CC(=O)N(C3CCCCC3)C(C)C(=O)NC3CCCC3)n2)cc1OC` (stereo unspecified), the activity change, negative = cytotoxicity was -8.68% (inactive).
Still for that read-out and setting: to `COc1ccc(-c2nnn(CC(=O)N(C3CCCCC3)C(C)C(=O)NC(C)C)n2)cc1OC` (stereo unspecified) belongs -0.753% (inactive); to `Cc1ccc(-c2nnc(N3CCC(C)CC3)c3ccccc23)cc1C`, -8.22% (inactive); to `C[C@@H]1CN([C@H](C)CO)C(=O)Cc2cc(NC(=O)Cc3cn(C)c4ccccc34)ccc2O[C@H]1CN(C)S(=O)(=O)c1ccc(F)cc1`, -14% (inactive).
The same measure, in the same setting: the same measure for `C[C@H]1CN([C@@H](C)CO)C(=O)c2cccc(NC(=O)Nc3ccccc3)c2O[C@@H]1CN(C)Cc1ccc(Cl)c(Cl)c1`: -98.2% (inactive).
The same measure, in the same setting: the same measure for `C[C@H]1CN([C@@H](C)CO)C(=O)c2cccc(NC(=O)Nc3ccccc3)c2O[C@@H]1CN(C)S(C)(=O)=O`: 1.04% (inactive); for `C[C@@H]1CN([C@@H](C)CO)C(=O)c2cc(NC(=O)Cc3cn(C)c4ccccc34)ccc2O[C@H]1CN(C)S(=O)(=O)c1ccc(F)cc1`: -9.34% (inactive).
Turning to `CC(OC(=O)c1cccc(NS(C)(=O)=O)c1)C(=O)Nc1ccc(N2CCOCC2)cc1` (stereo unspecified), the activity change, negative = cytotoxicity was -6.16% (inactive).
On the same count and under the same terms, the same measure for `Cc1cc(C)c2c(c1)NC(c1cc3c(cc1Br)OCO3)C1CC=CC21` (stereo unspecified): -26.7% (inactive).
Regarding `CCC(=O)N1CCc2cc(-c3csc(/N=C(/OC)c4cc(OC)cc(OC)c4)n3)ccc21`, the activity change, negative = cytotoxicity is -10.7% (inactive).
On the same count and under the same terms, the same measure for `C[C@H](CO)N1C[C@H](C)[C@H](CN(C)S(=O)(=O)c2ccc(F)cc2)Oc2ccc(NS(C)(=O)=O)cc2C1=O`: 11.2% (inactive); for `COc1ccc(-c2nnn(CC(=O)N(C3CC3)C(C)C(=O)NC3CCCC3)n2)cc1OC` (stereo unspecified): -16% (inactive); for `C[C@H]1CN([C@@H](C)CO)C(=O)c2cccc(NC(=O)Nc3ccccc3)c2O[C@@H]1CN(C)Cc1ccc(C(F)(F)F)cc1`: -30.4% (inactive).
Still for that read-out and setting: the same measure for `CCC(=O)N1CCc2cc(-c3cnc(NC(C)=O)[nH]3)ccc21`: -35.4% (inactive); for `CCC(=O)N1CCc2cc(-c3csc(NC(=O)c4ccno4)n3)ccc21`: 0.915% (inactive).
On the same count and under the same terms, to `CCC(=O)N1CCc2cc(-c3csc(NC(=O)c4cocn4)n3)ccc21` belongs -6.6% (inactive); to `C[C@@H]1CN([C@H](C)CO)C(=O)c2cc(NC(=O)Cc3cn(C)c4ccccc34)ccc2O[C@H]1CN(C)C(=O)Nc1ccc(F)cc1`, -8.77% (inactive); to `CCC(=O)N1CCc2cc(-c3coc(NC(=O)c4ccco4)n3)ccc21`, -8.19% (inactive).
On to `CCOC(=O)Nc1cccc(NC(=O)c2cc(OC)cc(OC)c2)c1`, for which the activity change, negative = cytotoxicity is -19.4% (inactive).
On to `COc1cccc(-c2nnn(CC(=O)N(C3CCCCC3)C(C)C(=O)NC3CCCC3)n2)c1` (stereo unspecified), for which the activity change, negative = cytotoxicity was -12.4% (inactive).
Same read-out and setting: to `C[C@H]1CN([C@@H](C)CO)C(=O)c2cc(NC(=O)Cc3cn(C)c4ccccc34)ccc2O[C@@H]1CN(C)S(=O)(=O)c1ccc(F)cc1` belongs -15.6% (inactive).
On the same count and under the same terms, the same measure for `CC(C)(C)OC(=O)N1CCc2cc(-c3noc(NC(=O)c4ccco4)n3)ccc21`: -3.91% (inactive); for `CC(C)(C)NC(=O)N1CCN(c2ncccc2C(F)(F)F)CC1`: -9.57% (inactive); for `Cc1ccc(-c2nnn(CC(=O)N(C3CCCCC3)C(C)C(=O)NC3CCCC3)n2)cc1` (stereo unspecified): -2.67% (inactive).
Same read-out and setting: the same measure for `C[C@H]1CN([C@@H](C)CO)C(=O)c2cccc(NS(C)(=O)=O)c2O[C@@H]1CN(C)Cc1ccc(Cl)c(Cl)c1`: -10.3% (inactive).
Regarding `C[C@H]1CN([C@@H](C)CO)C(=O)c2cccc(NC(=O)Nc3ccccc3)c2O[C@@H]1CN(C)C`, the activity change, negative = cytotoxicity is -7.64% (inactive).
Still for that read-out and setting: the same measure for `COc1ccc(-c2nnn(CC(=O)N(C)C(C)C(=O)NC3CCCC3)n2)cc1OC` (stereo unspecified): -6.96% (inactive); for `CCC(=O)N1CCc2cc(-c3csc(NC(=O)C4CCCC4)n3)ccc21`: 0.408% (inactive).
Still for that read-out and setting: the same measure for `COc1ccccc1-c1nnn(CC(=O)N(C2CCCCC2)C(C)C(=O)NC2CCCC2)n1` (stereo unspecified): 1.77% (inactive); for `C[C@@H]1CN([C@@H](C)CO)C(=O)c2cc(NC(=O)Cc3cn(C)c4ccccc34)ccc2O[C@H]1CN(C)S(=O)(=O)c1ccc(Cl)cc1`: -7.85% (inactive).
Still for that read-out and setting: the same measure for `COc1ccc(-c2nnn(CC(=O)N(C3CCCCC3)C(C)C(=O)NC(C)(C)C)n2)cc1OC` (stereo unspecified): -2.38% (inactive); for `CCC(=O)N1CCc2cc(-c3csc(NC(=O)c4ccc(F)c(OC)c4)n3)ccc21`: -10.7% (inactive).
Consider `O=C(Nc1ccc(-c2nc3ccc(NC(=O)c4ccccc4[N+](=O)[O-])cc3[nH]2)cc1)c1ccccc1[N+](=O)[O-]`, for which the activity change, negative = cytotoxicity is -15.1% (inactive).
For the molecule `CCC(=O)N1CCc2cc(-c3cnc(NC(=O)c4ccco4)[nH]3)ccc21`, the activity change, negative = cytotoxicity was 2.33% (inactive).
On the same count and under the same terms, the same measure for `COc1ccc(-c2nnn(CC(=O)N(C3CCCCC3)C(C)C(=O)NC3CC3)n2)cc1OC` (stereo unspecified): -10.4% (inactive).
The same measure, in the same setting: to `CC(C(=O)NC1CCCC1)N(C(=O)Cn1nnc(-c2ccccc2Cl)n1)C1CCCCC1` (stereo unspecified) belongs -11.7% (inactive).

The test system of another assay is ldlA[mSR-BI] CHO cells viability, CellTiter-Glo ATP luminescence, 24 h. Described as above.
Details: not given
The method in brief: as §1
As a reminder, the AC50 is the concentration giving half of the maximal activity seen. For the molecule `CCC(=O)Nc1ccc(-c2csc(NC(=O)c3cccc(OC)c3)n2)cc1`, the AC50 is > 70 µM (inactive).
The same measure, in the same setting: to `COc1cc(OC)cc(C(=O)Nc2nc(-c3ccc4c(c3)CCN4C(=O)OC(C)(C)C)cs2)c1` belongs > 70 µM (inactive); to `COc1cc(OC)cc(C(=O)Nc2nc(-c3ccc4c(c3)CCN4C(C)=O)cs2)c1`, > 70 µM (inactive).
Same read-out and setting: to `Cc1cc(SC(C)C(=O)Nc2ncc(Cl)cc2Cl)nc2ccccc12` (stereo unspecified) belongs 35.1 µM; to `C[C@H](CO)N1C[C@H](C)[C@H](CN(C)S(=O)(=O)c2ccc(F)cc2)Oc2ccc(NC(=O)Cc3cn(C)c4ccccc34)cc2C1=O`, > 70 µM (inactive).
Still for that read-out and setting: to `CCC(=O)N1CCc2cc(-c3csc(NC(=O)c4cccc(OC(F)(F)F)c4)n3)ccc21` belongs > 70 µM (inactive); to `COC(=O)c1cn(C(=O)c2cccc3ccccc23)c2ccccc12`, 38 µM.
For `CCC(=O)N1CCc2cc(-c3csc(NC(=O)c4cc(OC)c(OC)c(OC)c4)n3)ccc21`, the AC50 is > 70 µM (inactive).
Same read-out and setting: the same measure for `C[C@H]1CN([C@@H](C)CO)C(=O)c2cccc(N(C)C)c2O[C@@H]1CN(C)Cc1ccc(Cl)c(Cl)c1`: > 70 µM (inactive); for `CCC(=O)N1CCc2cc(-c3csc(NC(=O)c4ccco4)n3)ccc21`: > 70 µM (inactive); for `C[C@@H]1CN([C@H](C)CO)C(=O)c2cc(NC(=O)Cc3cn(C)c4ccccc34)ccc2O[C@@H]1CN(C)S(=O)(=O)c1ccc(Cl)cc1`: > 70 µM (inactive).
Same read-out and setting: to `CCC(=O)Nc1ccc(-c2csc(N)n2)cc1` belongs > 70 µM (inactive); to `COc1ccc([C@H]2CC(=O)C=C(c3cccc4c3sc3ccccc34)C2)cc1OC`, > 70 µM (inactive); to `O=C(Nc1ccc(-c2nc3ccc(NC(=O)c4ccccc4)cc3[nH]2)cc1)c1ccccc1`, 2.63 µM.
Still for that read-out and setting: the same measure for `O=C(Nc1cc(Cl)ccc1Cl)c1cc(Cl)ccc1NS(=O)(=O)c1ccc(Cl)c([N+](=O)[O-])c1`: 17.3 µM; for `COc1cc(OC)cc(C(=O)Nc2nc(-c3ccc4c(c3)CCN4)cs2)c1`: 46.5 µM; for `O=C(Nc1ccccc1)c1ccccc1NS(=O)(=O)c1ccc(Cl)cc1`: 32.5 µM.
With `COc1cc(OC)cc(C(=O)Nc2nc(-c3ccc4c(c3)CCN4C(=O)CN(C)C)cs2)c1`, the AC50 is 20.2 µM.
With `O=C(Nc1cc(C(F)(F)F)ccc1Cl)c1ccccc1NS(=O)(=O)c1ccc(Cl)cc1`, the concentration at half-maximal activity (AC50) was 0.285 µM.
On the same count and under the same terms, the same measure for `COc1ccc(-c2nc(CC(=O)N(C3CCCCC3)C(C)C(=O)NC3CCCC3)cs2)cc1OC` (stereo unspecified): 67 µM; for `COc1cc(OC)cc(C(=O)Nc2nc(-c3ccc4[nH]ccc4c3)cs2)c1`: 15.6 µM.
Still for that read-out and setting: to `CC(C(=O)NC1CCCC1)N(C(=O)Cn1nnc(-c2ccc3c(c2)OC(F)(F)O3)n1)C1CCCCC1` (stereo unspecified) belongs 55.2 µM.
